Assay results from ChEMBL document CHEMBL1138555, “N-acylated and N,N'-diacylated imidazolidine-2-thione derivatives and N,N'-diacylated tetrahydropyrimidine-2(1H)-thione analogues: synthesis and antiproliferative activity” (Eur J Med Chem, 2009).

Experiments:
MT4 = assay: Antiproliferative activity against human MT4 cells assessed as reduction of growth by MTT assay; assay type: functional, cell-based
Method in brief: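 MT-4 lymphoblastoid T cells (ATCC) in RPMI 1640 with 10% FCS, penicillin/streptomycin, checked for mycoplasma. 1 × 10⁴ mock-infected cells per well with serial dilutions from a 100 mM DMSO stock. Incubated 4 days at 37 °C, viable cells counted by MTT. IC50 versus untreated controls by linear regression. Mean of three separate experiments.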

HL-60(TB) = assay: Growth inhibition of human HL-60(TB) cells after 48 hrs by sulforhodamine B assay; assay type: functional; conditions: HL-60, 48 h
Method in brief: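 NCI 60-cell-line screen protocol: cells exposed to compound at five 10-fold dilutions from 10^-4 to 10^-8 M for the last 48 h of a 72 h incubation. Sulforhodamine B protein assay estimated viability/growth. GI50 (50% growth inhibition) derived; where not reached or exceeded, reported as greater or less than the highest or lowest concentration tested.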

K562 = assay: Growth inhibition of human K562 cells after 48 hrs by sulforhodamine B assay; assay type: functional; conditions: K562, 48 h
Method in brief: (§1)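 NCI screen panel. Five 10-fold concentrations from 10^-4 to 10^-8 M. Exposure for the last 48 h of a 72 h incubation. Growth estimated by sulforhodamine B protein assay. GI50 is the concentration giving 50% growth inhibition. Where that level was not reached or was exceeded, the value is given as above or below the highest or lowest concentration tested.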

MOLT-4 = assay: Growth inhibition of human MOLT4 cells after 48 hrs by sulforhodamine B assay; assay type: functional; conditions: MOLT-4, 48 h; method in brief: as §1
[1] = Growth inhibition of human […] cells after 48 hrs by sulforhodamine B assay; assay type: functional; method in brief: as §1
A549 = assay: Growth inhibition of human A549 cells after 48 hrs by sulforhodamine B assay; assay type: functional; conditions: A549, 48 h; method in brief: as §1
EKVX = assay: Growth inhibition of human EKVX cells after 48 hrs by sulforhodamine B assay; assay type: functional; method in brief: as §1
HOP-62 = assay: Growth inhibition of human HOP62 cells after 48 hrs by sulforhodamine B assay; assay type: functional; conditions: HOP-62, 48 h; method in brief: as §1
HOP-92 = assay: Growth inhibition of human HOP92 cells after 48 hrs by sulforhodamine B assay; assay type: functional; conditions: HOP-92, 48 h; method in brief: as §1
NCI-H23 = assay: Growth inhibition of human NCI-H23 cells after 48 hrs by sulforhodamine B assay; assay type: functional; conditions: NCI-H23, 48 h; method in brief: as §1
NCI-H322M = assay: Growth inhibition of human NCI-H322M cells after 48 hrs by sulforhodamine B assay; assay type: functional; method in brief: as §1
NCI-H460 = assay: Growth inhibition of human NCI-H460 cells after 48 hrs by sulforhodamine B assay; assay type: functional; conditions: NCI-H460, 48 h; method in brief: as §1
COLO 205 = assay: Growth inhibition of human COLO205 cells after 48 hrs by sulforhodamine B assay; assay type: functional; conditions: COLO 205, 48 h; method in brief: as §1
HCT-116 = assay: Growth inhibition of human HCT116 cells after 48 hrs by sulforhodamine B assay; assay type: functional; conditions: HCT-116, 48 h; method in brief: as §1
HCT-15 = assay: Growth inhibition of human HCT15 cells after 48 hrs by sulforhodamine B assay; assay type: functional; conditions: HCT-15, 48 h; method in brief: as §1
HT-29 = assay: Growth inhibition of human HT-29 cells after 48 hrs by sulforhodamine B assay; assay type: functional; conditions: HT-29, 48 h; method in brief: as §1
KM12 = assay: Growth inhibition of human KM12 cells after 48 hrs by sulforhodamine B assay; assay type: functional; conditions: KM12, 48 h; method in brief: as §1
SW-620 = assay: Growth inhibition of human SW620 cells after 48 hrs by sulforhodamine B assay; assay type: functional; conditions: SW-620, 48 h
Method in brief: (§2)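 NCI in vitro panel screen. Compounds tested at five 10-fold dilutions, 10^-4 to 10^-8 M. Cells in 96-well plates were exposed for the last 48 h of a 72 h incubation. Viability/growth was read by sulforhodamine B protein assay. GI50 is the concentration giving 50% growth inhibition. Values beyond the tested range are reported as greater or less than the maximum or minimum concentration.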

SF-268 = assay: Growth inhibition of human SF268 cells after 48 hrs by sulforhodamine B assay; assay type: functional; conditions: SF-268, 48 h; method in brief: as §1
SF-295 = assay: Growth inhibition of human SF295 cells after 48 hrs by sulforhodamine B assay; assay type: functional; conditions: SF-295, 48 h; method in brief: as §1
SNB-19 = assay: Growth inhibition of human SNB19 cells after 48 hrs by sulforhodamine B assay; assay type: functional; conditions: SNB-19, 48 h; method in brief: as §2
SNB-75 = assay: Growth inhibition of human SNB75 cells after 48 hrs by sulforhodamine B assay; assay type: functional; conditions: SNB-75, 48 h; method in brief: as §2
U-251 = assay: Growth inhibition of human U251 cells after 48 hrs by sulforhodamine B assay; assay type: functional; conditions: U-251, 48 h; method in brief: as §2
LOX IMVI = assay: Growth inhibition of human LOXIMVI cells after 48 hrs by sulforhodamine B assay; assay type: functional; method in brief: as §1
Malme-3M = assay: Growth inhibition of human MALME-3M cells after 48 hrs by sulforhodamine B assay; assay type: functional; method in brief: as §1
M14 = assay: Growth inhibition of human M14 cells after 48 hrs by sulforhodamine B assay; assay type: functional; conditions: M14, 48 h; method in brief: as §1
SK-MEL-2 = assay: Growth inhibition of human SK-MEL-2 cells after 48 hrs by sulforhodamine B assay; assay type: functional; conditions: SK-MEL-2, 48 h; method in brief: as §1
SK-MEL-28 = assay: Growth inhibition of human SK-MEL-28 cells after 48 hrs by sulforhodamine B assay; assay type: functional; conditions: SK-MEL-28, 48 h; method in brief: as §1
SK-MEL-5 = assay: Growth inhibition of human SK-MEL-5 cells after 48 hrs by sulforhodamine B assay; assay type: functional; conditions: SK-MEL-5, 48 h; method in brief: as §1
UACC-257 = assay: Growth inhibition of human UACC257 cells after 48 hrs by sulforhodamine B assay; assay type: functional; conditions: UACC-257, 48 h; method in brief: as §2
UACC-62 = assay: Growth inhibition of human UACC62 cells after 48 hrs by sulforhodamine B assay; assay type: functional; conditions: UACC-62, 48 h; method in brief: as §2
IGROV-1 = assay: Growth inhibition of human IGROV1 cells after 48 hrs by sulforhodamine B assay; assay type: functional; conditions: IGROV-1, 48 h; method in brief: as §1
OVCAR-3 = assay: Growth inhibition of human OVCAR-3 cells after 48 hrs by sulforhodamine B assay; assay type: functional; conditions: OVCAR-3, 48 h; method in brief: as §1
OVCAR-4 = assay: Growth inhibition of human OVCAR4 cells after 48 hrs by sulforhodamine B assay; assay type: functional; conditions: OVCAR-4, 48 h; method in brief: as §1
OVCAR-8 = assay: Growth inhibition of human OVCAR8 cells after 48 hrs by sulforhodamine B assay; assay type: functional; conditions: OVCAR-8, 48 h; method in brief: as §1
SK-OV-3 = assay: Growth inhibition of human SKOV3 cells after 48 hrs by sulforhodamine B assay; assay type: functional; conditions: SK-OV-3, 48 h; method in brief: as §1
786-0 = assay: Growth inhibition of human 786-0 cells after 48 hrs by sulforhodamine B assay; assay type: functional; conditions: 786-0, 48 h; method in brief: as §1
ACHN = assay: Growth inhibition of human ACHN cells after 48 hrs by sulforhodamine B assay; assay type: functional; method in brief: as §1
CAKI-1 = assay: Growth inhibition of human Caki1 cells after 48 hrs by sulforhodamine B assay; assay type: functional; conditions: CAKI-1, 48 h; method in brief: as §1
RXF 393 = assay: Growth inhibition of human RXF393 cells after 48 hrs by sulforhodamine B assay; assay type: functional; conditions: RXF 393, 48 h; method in brief: as §1
SN12C = assay: Growth inhibition of human SN12C cells after 48 hrs by sulforhodamine B assay; assay type: functional; method in brief: as §2
TK-10 = assay: Growth inhibition of human TK10 cells after 48 hrs by sulforhodamine B assay; assay type: functional; conditions: TK-10, 48 h; method in brief: as §2
UO-31 = assay: Growth inhibition of human UO31 cells after 48 hrs by sulforhodamine B assay; assay type: functional; conditions: UO-31, 48 h; method in brief: as §2
PC-3 = assay: Growth inhibition of human PC3 cells after 48 hrs by sulforhodamine B assay; assay type: functional; conditions: PC-3, 48 h; method in brief: as §1
NCI/ADR-RES = assay: Growth inhibition of human NCI/ADR-RES cells after 48 hrs by sulforhodamine B assay; assay type: functional; method in brief: as §1
MDA-MB-231 = assay: Growth inhibition of human MDA-MB-231 cells after 48 hrs by sulforhodamine B assay; assay type: functional; conditions: MDA-MB-231, 48 h; method in brief: as §1
MDA-MB-435 = assay: Growth inhibition of human MDA-MB-435 cells after 48 hrs by sulforhodamine B assay; assay type: functional; conditions: MDA-MB-435, 48 h; method in brief: as §1
BT-549 = assay: Growth inhibition of human BT549 cells after 48 hrs by sulforhodamine B assay; assay type: functional; conditions: BT-549, 48 h; method in brief: as §1
T47D = assay: Growth inhibition of human T47D cells after 48 hrs by sulforhodamine B assay; assay type: functional; method in brief: as §2

## COC(=O)/C(=C\N1CCN(C(=O)c2ccco2)C1=S)C(C)=O
MT4
  IC50: 7 µM
HL-60(TB)
  GI50: 7.5 µM
K562
  GI50: 10.2 µM
MOLT-4
  GI50: 20.8 µM
[1]
  GI50: 5.5 µM
A549
  GI50: 19.3 µM
EKVX
  GI50: 2.6 µM
HOP-62
  GI50: 20.6 µM
HOP-92
  GI50: 20.8 µM
NCI-H23
  GI50: 12.2 µM
NCI-H322M
  GI50: 12.4 µM
NCI-H460
  GI50: 2.3 µM
COLO 205
  GI50: 12.6 µM
HCT-116
  GI50: 7.4 µM
HCT-15
  GI50: 2.2 µM
HT-29
  GI50: 15.8 µM
KM12
  GI50: 3 µM
SW-620
  GI50: 3.9 µM
SF-268
  GI50: 5.8 µM
SF-295
  GI50: 18.6 µM
SNB-19
  GI50: 41.7 µM
SNB-75
  GI50: 21 µM
U-251
  GI50: 5.5 µM
LOX IMVI
  GI50: 1.6 µM
Malme-3M
  GI50: 5.6 µM
M14
  GI50: 10.7 µM
SK-MEL-2
  GI50: 15.2 µM
SK-MEL-28
  GI50: 9.1 µM
SK-MEL-5
  GI50: 5.3 µM
UACC-257
  GI50: 17.2 µM
UACC-62
  GI50: 11.5 µM
IGROV-1
  GI50: 10.4 µM
OVCAR-3
  GI50: 2.7 µM
OVCAR-4
  GI50: 17.4 µM
OVCAR-8
  GI50: 27.8 µM
SK-OV-3
  GI50: 31.3 µM
786-0
  GI50: 11.2 µM
ACHN
  GI50: 4.1 µM
CAKI-1
  GI50: 2.8 µM
RXF 393
  GI50: 4.4 µM
SN12C
  GI50: 5.9 µM
TK-10
  GI50: 3.5 µM
UO-31
  GI50: 13.5 µM
PC-3
  GI50: 18.1 µM
NCI/ADR-RES
  GI50: 22.2 µM
MDA-MB-231
  GI50: 9 µM
MDA-MB-435
  GI50: 4.5 µM
BT-549
  GI50: 3.5 µM
T47D
  GI50: 6 µM
